Measured values taken from ChEMBL document CHEMBL4680371, “Design and Structure-Activity Relationship of a Potent Furin Inhibitor Derived from Influenza Hemagglutinin” (ACS Med Chem Lett, 2021).
Where a SMILES comes first, the peptide text is derived from it. [ ]: non-standard residue; d: D form. Aib = CC(C)(N)C(=O)O

Target: Furin (Homo sapiens, UniProt P09958)
Assay: Inhibition of recombinant soluble human furin using pyroGlu-Arg-Thr-Lys-Arg-methyl-coumaryl-7-amide as substrate measured after 1 hr
How it was run: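 Soluble human recombinant furin was tested in a competitive kinetic assay. Ki is reported as the mean ± SD of at least two independent experiments.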

Sequence of Furin (P09958 whole entry): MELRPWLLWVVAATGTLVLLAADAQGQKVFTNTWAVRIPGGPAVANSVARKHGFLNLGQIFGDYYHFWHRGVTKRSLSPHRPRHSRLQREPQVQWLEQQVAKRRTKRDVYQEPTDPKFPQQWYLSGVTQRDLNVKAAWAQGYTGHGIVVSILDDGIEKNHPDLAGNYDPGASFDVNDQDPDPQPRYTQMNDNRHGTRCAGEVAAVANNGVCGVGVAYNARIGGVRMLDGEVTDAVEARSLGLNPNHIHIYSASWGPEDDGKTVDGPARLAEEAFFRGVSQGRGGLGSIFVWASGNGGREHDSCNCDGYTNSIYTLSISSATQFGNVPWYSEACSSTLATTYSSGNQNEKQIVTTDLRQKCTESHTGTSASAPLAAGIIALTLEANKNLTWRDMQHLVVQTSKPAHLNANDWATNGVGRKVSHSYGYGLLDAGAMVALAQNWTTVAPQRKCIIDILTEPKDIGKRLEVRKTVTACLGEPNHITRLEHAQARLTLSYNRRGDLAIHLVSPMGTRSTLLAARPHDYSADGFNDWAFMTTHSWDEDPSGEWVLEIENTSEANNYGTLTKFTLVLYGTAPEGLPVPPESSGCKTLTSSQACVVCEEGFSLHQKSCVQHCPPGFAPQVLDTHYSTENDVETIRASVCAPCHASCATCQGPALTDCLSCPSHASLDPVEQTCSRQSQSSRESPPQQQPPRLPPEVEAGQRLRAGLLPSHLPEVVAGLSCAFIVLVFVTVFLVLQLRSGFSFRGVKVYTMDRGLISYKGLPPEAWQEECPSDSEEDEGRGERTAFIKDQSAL

SMILES	Ki
CC(=O)N[C@@H](CCCNC(=N)N)C(=O)N[C@@H](C)C(=O)N[C@@H](CCCNC(=N)N)C(=O)NC1(C(=O)N[C@@H](CCCNC(=N)N)C(=O)N[C@@H](CCCCN)C(=O)N[C@@H](CCCCN)C(=O)N[C@@H](CCCNC(=N)N)C(=O)N[C@H](C(N)=O)[C@@H](C)O)CCCC1	50 nM
CC(=O)N[C@@H](CCC(N)=O)C(=O)N[C@@H](C)C(=O)N[C@@H](CCCNC(=N)N)C(=O)N[C@@H](CCCNC(=N)N)C(=O)N[C@@H](CCCNC(=N)N)C(=O)N[C@@H](CCCCN)C(=O)N[C@@H](CCCCN)C(=O)N[C@@H](CCCNC(=N)N)C(=O)N[C@H](C(N)=O)[C@@H](C)O	10 nM
CC(=O)N[C@@H](CCCNC(=N)N)C(=O)N[C@@H](C)C(=O)N[C@@H](Cc1c[nH]cn1)C(=O)N[C@@H](CCCNC(=N)N)C(=O)N[C@@H](CCCNC(=N)N)C(=O)N[C@@H](CCCCN)C(=O)N[C@@H](CCCCN)C(=O)N[C@@H](CCCNC(=N)N)C(=O)N[C@H](C(N)=O)[C@@H](C)O	25 nM
CC(=O)N[C@@H](CC(=O)O)C(=O)N[C@@H](C)C(=O)N[C@@H](CCCNC(=N)N)C(=O)N[C@@H](CCCNC(=N)N)C(=O)N[C@@H](CCCNC(=N)N)C(=O)N[C@@H](CCCCN)C(=O)N[C@@H](CCCCN)C(=O)N[C@@H](CCCNC(=N)N)C(=O)N[C@H](C(N)=O)[C@@H](C)O	20 nM
CC(=O)N[C@@H](CCCNC(=N)N)C(=O)N[C@@H](CCC(=O)O)C(=O)N[C@@H](CCCNC(=N)N)C(=O)N[C@@H](CCCNC(=N)N)C(=O)N[C@@H](CCCNC(=N)N)C(=O)N[C@@H](CCCCN)C(=O)N[C@@H](CCCCN)C(=O)N[C@@H](CCCNC(=N)N)C(=O)N[C@H](C(N)=O)[C@@H](C)O	24 nM
CC(=O)N[C@@H](CCCNC(=N)N)C(=O)N[C@@H](C)C(=O)N[C@@H](CC(N)=O)C(=O)N[C@@H](CCCNC(=N)N)C(=O)N[C@@H](CCCNC(=N)N)C(=O)N[C@@H](CCCCN)C(=O)N[C@@H](CCCCN)C(=O)N[C@@H](CCCNC(=N)N)C(=O)N[C@H](C(N)=O)[C@@H](C)O	27 nM
CC(=O)N[C@@H](CCC(=O)O)C(=O)N[C@@H](C)C(=O)N[C@@H](CCCNC(=N)N)C(=O)N[C@@H](CCCNC(=N)N)C(=O)N[C@@H](CCCNC(=N)N)C(=O)N[C@@H](CCCCN)C(=O)N[C@@H](CCCCN)C(=O)N[C@@H](CCCNC(=N)N)C(=O)N[C@H](C(N)=O)[C@@H](C)O	11 nM
CC(=O)N[C@@H](CCCNC(=N)N)C(=O)N[C@@H](C)C(=O)N[C@@H](CCCNC(=N)N)C(=O)N1CCC[C@H]1C(=O)N[C@@H](CCCNC(=N)N)C(=O)N[C@@H](CCCCN)C(=O)N[C@@H](CCCCN)C(=O)N[C@@H](CCCNC(=N)N)C(=O)N[C@H](C(N)=O)[C@@H](C)O	8 nM
CC(=O)N[C@@H](CCCNC(=N)N)C(=O)N[C@@H](C)C(=O)NCC(=O)N[C@@H](CCCNC(=N)N)C(=O)N[C@@H](CCCNC(=N)N)C(=O)N[C@@H](CCCCN)C(=O)N[C@@H](CCCCN)C(=O)N[C@@H](CCCNC(=N)N)C(=O)N[C@H](C(N)=O)[C@@H](C)O	35 nM
CC(=O)N[C@@H](CCCNC(=N)N)C(=O)N[C@@H](C)C(=O)N[C@@H](CCCNC(=N)N)C(=O)N[C@H](C(=O)N[C@@H](CCCNC(=N)N)C(=O)N[C@@H](CCCCN)C(=O)N[C@@H](CCCCN)C(=O)N[C@@H](CCCNC(=N)N)C(=O)N[C@H](C(N)=O)[C@@H](C)O)[C@@H](C)O	8 nM
CC[C@H](C)[C@H](NC(=O)[C@H](CCCNC(=N)N)NC(=O)[C@H](C)NC(=O)[C@@H](NC(C)=O)[C@@H](C)O)C(=O)N[C@@H](CCCNC(=N)N)C(=O)N[C@@H](CCCCN)C(=O)N[C@@H](CCCCN)C(=O)N[C@@H](CCCNC(=N)N)C(=O)N[C@H](C(N)=O)[C@@H](C)O (Ac-TARIRKKRT-NH2)	11 nM
CC(=O)N[C@@H](CCCNC(=N)N)C(=O)N[C@@H](C)C(=O)N[C@@H](CCCNC(=N)N)C(=O)N[C@@H](CCC(=O)O)C(=O)N[C@@H](CCCNC(=N)N)C(=O)N[C@@H](CCCCN)C(=O)N[C@@H](CCCCN)C(=O)N[C@@H](CCCNC(=N)N)C(=O)N[C@H](C(N)=O)[C@@H](C)O	55 nM
CC(=O)N[C@@H](CCCNC(=N)N)C(=O)N[C@@H](C)C(=O)N[C@@H](C)C(=O)N[C@@H](CCCNC(=N)N)C(=O)N[C@@H](CCCNC(=N)N)C(=O)N[C@@H](CCCCN)C(=O)N[C@@H](CCCCN)C(=O)N[C@@H](CCCNC(=N)N)C(=O)N[C@H](C(N)=O)[C@@H](C)O	23 nM
CC(=O)N[C@@H](CCCNC(=N)N)C(=O)N[C@@H](C)C(=O)N[C@@H](CCCNC(=N)N)C(=O)N[C@@H](CCC(N)=O)C(=O)N[C@@H](CCCNC(=N)N)C(=O)N[C@@H](CCCCN)C(=O)N[C@@H](CCCCN)C(=O)N[C@@H](CCCNC(=N)N)C(=O)N[C@H](C(N)=O)[C@@H](C)O	19 nM
CC(=O)N[C@@H](CCCNC(=N)N)C(=O)N[C@@H](C)C(=O)N[C@@H](Cc1ccc(O)cc1)C(=O)N[C@@H](CCCNC(=N)N)C(=O)N[C@@H](CCCNC(=N)N)C(=O)N[C@@H](CCCCN)C(=O)N[C@@H](CCCCN)C(=O)N[C@@H](CCCNC(=N)N)C(=O)N[C@H](C(N)=O)[C@@H](C)O	48 nM
CC(=O)N[C@@H](CCCNC(=N)N)C(=O)N[C@@H](CO)C(=O)N[C@@H](CCCNC(=N)N)C(=O)N[C@@H](CCCNC(=N)N)C(=O)N[C@@H](CCCNC(=N)N)C(=O)N[C@@H](CCCCN)C(=O)N[C@@H](CCCCN)C(=O)N[C@@H](CCCNC(=N)N)C(=O)N[C@H](C(N)=O)[C@@H](C)O	15 nM

SMILES	Ki
CC[C@H](C)[C@@H](NC(=O)[C@H](CCCNC(=N)N)NC(=O)[C@H](C)NC(=O)[C@H](CCCNC(=N)N)NC(C)=O)C(=O)N[C@@H](CCCNC(=N)N)C(=O)N[C@@H](CCCCN)C(=O)N[C@@H](CCCCN)C(=O)N[C@@H](CCCNC(=N)N)C(=O)N[C@H](C(N)=O)[C@@H](C)O	240 nM
CC(=O)N[C@@H](CCCNC(=N)N)C(=O)N[C@@H](C)C(=O)N[C@@H](CC(C)C)C(=O)N[C@@H](CCCNC(=N)N)C(=O)N[C@@H](CCCNC(=N)N)C(=O)N[C@@H](CCCCN)C(=O)N[C@@H](CCCCN)C(=O)N[C@@H](CCCNC(=N)N)C(=O)N[C@H](C(N)=O)[C@@H](C)O	14 nM
CC(=O)N[C@@H](CCCNC(=N)N)C(=O)N[C@@H](CC(N)=O)C(=O)N[C@@H](CCCNC(=N)N)C(=O)N[C@@H](CCCNC(=N)N)C(=O)N[C@@H](CCCNC(=N)N)C(=O)N[C@@H](CCCCN)C(=O)N[C@@H](CCCCN)C(=O)N[C@@H](CCCNC(=N)N)C(=O)N[C@H](C(N)=O)[C@@H](C)O	20 nM
CC(=O)N[C@@H](CCCNC(=N)N)C(=O)N[C@@H](C)C(=O)N[C@@H](CCCNC(=N)N)C(=O)N[C@H](C(=O)N[C@@H](CCCNC(=N)N)C(=O)N[C@@H](CCCCN)C(=O)N[C@@H](CCCCN)C(=O)N[C@@H](CCCNC(=N)N)C(=O)N[C@H](C(N)=O)[C@@H](C)O)C(C)(C)C	16 nM
CC(=O)N[C@@H](CCCNC(=N)N)C(=O)N[C@@H](C)C(=O)N[C@@H](CCCNC(=N)N)C(=O)N[C@@H](Cc1c[nH]cn1)C(=O)N[C@@H](CCCNC(=N)N)C(=O)N[C@@H](CCCCN)C(=O)N[C@@H](CCCCN)C(=O)N[C@@H](CCCNC(=N)N)C(=O)N[C@H](C(N)=O)[C@@H](C)O	22 nM
CC[C@H](C)[C@H](NC(=O)[C@H](CCCNC(=N)N)NC(=O)[C@H](C)NC(=O)[C@H](CCC(=O)O)NC(C)=O)C(=O)N[C@@H](CCCNC(=N)N)C(=O)N[C@@H](CCCCN)C(=O)N[C@@H](CCCCN)C(=O)N[C@@H](CCCNC(=N)N)C(=O)N[C@H](C(N)=O)[C@@H](C)O (Ac-EARIRKKRT-NH2)	12 nM
CC[C@H](C)[C@H](NC(=O)[C@H](CCCNC(=N)N)NC(=O)[C@H](C)NC(=O)C(C)(C)NC(C)=O)C(=O)N[C@@H](CCCNC(=N)N)C(=O)N[C@@H](CCCCN)C(=O)N[C@@H](CCCCN)C(=O)N[C@@H](CCCNC(=N)N)C(=O)N[C@H](C(N)=O)[C@@H](C)O (Ac-[Aib]ARIRKKRT-NH2)	13 nM
CC(=O)N[C@@H](CCCNC(=N)N)C(=O)N[C@@H](C)C(=O)N[C@@H](CCCNC(=N)N)C(=O)N[C@@H](CO)C(=O)N[C@@H](CCCNC(=N)N)C(=O)N[C@@H](CCCCN)C(=O)N[C@@H](CCCCN)C(=O)N[C@@H](CCCNC(=N)N)C(=O)N[C@H](C(N)=O)[C@@H](C)O	9 nM
CC(=O)N[C@@H](Cc1c[nH]cn1)C(=O)N[C@@H](C)C(=O)N[C@@H](CCCNC(=N)N)C(=O)N[C@@H](CCCNC(=N)N)C(=O)N[C@@H](CCCNC(=N)N)C(=O)N[C@@H](CCCCN)C(=O)N[C@@H](CCCCN)C(=O)N[C@@H](CCCNC(=N)N)C(=O)N[C@H](C(N)=O)[C@@H](C)O	12 nM
CC(=O)N[C@@H](CCCNC(=N)N)C(=O)N[C@@H](C)C(=O)N[C@H](C(=O)N[C@@H](CCCNC(=N)N)C(=O)N[C@@H](CCCNC(=N)N)C(=O)N[C@@H](CCCCN)C(=O)N[C@@H](CCCCN)C(=O)N[C@@H](CCCNC(=N)N)C(=O)N[C@H](C(N)=O)[C@@H](C)O)C(C)C	21 nM
CC[C@H](NC(=O)[C@H](CCCNC(=N)N)NC(=O)[C@H](C)NC(=O)[C@@H]1CCCN1C(C)=O)C(=O)N[C@@H](CCCNC(=N)N)C(=O)N[C@@H](CCCCN)C(=O)N[C@@H](CCCCN)C(=O)N[C@@H](CCCNC(=N)N)C(=O)N[C@H](C(N)=O)[C@@H](C)O	10 nM
CC(=O)N[C@@H](CCCNC(=N)N)C(=O)N[C@@H](CCCCN)C(=O)N[C@@H](CCCNC(=N)N)C(=O)N[C@@H](CCCNC(=N)N)C(=O)N[C@@H](CCCNC(=N)N)C(=O)N[C@@H](CCCCN)C(=O)N[C@@H](CCCCN)C(=O)N[C@@H](CCCNC(=N)N)C(=O)N[C@H](C(N)=O)[C@@H](C)O	16 nM
CC(=O)N[C@@H](CCCNC(=N)N)C(=O)N[C@@H](CC(C)C)C(=O)N[C@@H](CCCNC(=N)N)C(=O)N[C@@H](CCCNC(=N)N)C(=O)N[C@@H](CCCNC(=N)N)C(=O)N[C@@H](CCCCN)C(=O)N[C@@H](CCCCN)C(=O)N[C@@H](CCCNC(=N)N)C(=O)N[C@H](C(N)=O)[C@@H](C)O	23 nM
CC(=O)N[C@@H](CCCNC(=N)N)C(=O)N[C@@H](C)C(=O)N[C@@H](CCC(=O)O)C(=O)N[C@@H](CCCNC(=N)N)C(=O)N[C@@H](CCCNC(=N)N)C(=O)N[C@@H](CCCCN)C(=O)N[C@@H](CCCCN)C(=O)N[C@@H](CCCNC(=N)N)C(=O)N[C@H](C(N)=O)[C@@H](C)O	140 nM
CSCC[C@H](NC(=O)[C@H](C)NC(=O)[C@H](CCCNC(=N)N)NC(C)=O)C(=O)N[C@@H](CCCNC(=N)N)C(=O)N[C@@H](CCCNC(=N)N)C(=O)N[C@@H](CCCCN)C(=O)N[C@@H](CCCCN)C(=O)N[C@@H](CCCNC(=N)N)C(=O)N[C@H](C(N)=O)[C@@H](C)O	31 nM
